pIC50: −log10 of the molar value.
Legend:
[1] = test system: Human immunodeficiency virus 2; test: Antiviral activity against HIV 2 subtype A clinical isolate expressing 14H-60K/N-65E protease gene sequence from HIV2 infected patient plasma and PBMC obtained before compound treatment measured after 13 months; format: functional, organism-based; conditions: Human immunodeficiency virus 2, subtype A
Method in brief: (§1)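 Virus isolated by PBMC coculture from patient samples taken before (T0) or during (T1, T2) protease inhibitor exposure, with protease genes sequenced from plasma and PBMC isolates. Susceptibility was tested in the ANRS PBMC assay, and the 50% inhibitory concentration (IC50) was reported.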

[2] = test system: Human immunodeficiency virus 2; test: Antiviral activity against HIV 2 subtype A clinical isolate expressing 10I-40D-43I-70K-82F-84V-85L-89V-90M-91T/L-98N/K protease gene sequence from HIV2 infected patient plasma and PBMC obtained at T1 during compound treatment measured after 13 months; format: functional, organism-based; conditions: Human immunodeficiency virus 2, subtype A; method in brief: as §1
[3] = test system: Human immunodeficiency virus 2; test: Antiviral activity against HIV 2 subtype A clinical isolate expressing 14H-40D-70K-72R/K-91T/S protease gene sequence from HIV2 infected patient plasma and PBMC obtained before compound treatment measured after 13 months; format: functional, organism-based; conditions: Human immunodeficiency virus 2, subtype A; method in brief: as §1
[4] = test system: Human immunodeficiency virus 2; test: Antiviral activity against HIV 2 subtype B clinical isolate expressing 14Y-61N-99L protease gene sequence from HIV2 infected patient plasma and PBMC obtained before compound treatment measured after 13 months; format: functional, organism-based; conditions: Human immunodeficiency virus 2, subtype B\r\n; method in brief: as §1
[5] = test system: Human immunodeficiency virus 2; test: Antiviral activity against Human immunodeficiency virus type 2 (ISOLATE ROD) after 13 months; format: functional, organism-based; conditions: Human immunodeficiency virus 2, ISOLATE ROD
Method in brief: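 Reference strain ROD was tested in the ANRS PBMC assay alongside the clinical isolates, and the 50% inhibitory concentration (IC50) was reported.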

[6] = Antiviral activity against Human immunodeficiency virus type 1 (BRU ISOLATE) after […]; format: functional; conditions: Human immunodeficiency virus 1
[7] = test system: Human immunodeficiency virus 2; test: Antiviral activity against HIV 2 subtype H expressing 10I-34E-40P-41Y-60H-63N-70T-73G-82F-89L-92E protease gene sequence from HIV2 infected patient plasma and PBMC obtained at T1 during compound treatment measured after 13 months; format: functional, organism-based; conditions: Human immunodeficiency virus 2, subtype H; method in brief: as §1
[8] = test system: Human immunodeficiency virus 2; test: Antiviral activity against HIV 2 subtype A clinical isolate expressing 54M-65E-71I-74N-90M protease gene sequence from HIV2 infected patient plasma and PBMC obtained at T1 during compound treatment measured after 13 months; format: functional, organism-based; conditions: Human immunodeficiency virus 2, subtype A; method in brief: as §1
[9] = test system: Human immunodeficiency virus 2; test: Antiviral activity against HIV 2 subtype A clinical isolate expressing 14H-17D-43T-68N/D protease gene sequence from HIV2 infected patient plasma and PBMC obtained before compound treatment measured after 13 months; format: functional, organism-based; conditions: Human immunodeficiency virus 2, subtype A; method in brief: as §1
[10] = test system: Human immunodeficiency virus 2; test: Antiviral activity against HIV 2 subtype A clinical isolate expressing 5L/F-14Y/H-17G/D-43T-54I/M-62V/A-70R/K-71I protease gene sequence from HIV2 infected patient plasma and PBMC obtained at T1 during compound treatment measured after 13 months; format: functional, organism-based; conditions: Human immunodeficiency virus 2, subtype A; method in brief: as §1
[11] = test system: Human immunodeficiency virus 2; test: Antiviral activity against HIV 2 subtype B clinical isolate expressing 14Y-19P-33I-61N-71I-75M-84V-90M protease gene sequence from HIV2 infected patient plasma and PBMC obtained at T1 during compound treatment measured after 13 months; format: functional, organism-based; conditions: Human immunodeficiency virus 2, subtype B\r\n; method in brief: as §1
[12] = test system: Human immunodeficiency virus 2; test: Antiviral activity against HIV 2 subtype A clinical isolate expressing 10V/I-40D-43I-56V-70K-82F-84V-89V-90M protease gene sequence from HIV2 infected patient plasma and PBMC obtained at T2 during compound treatment measured after 3 months; format: functional, organism-based; conditions: Human immunodeficiency virus 2, subtype A; method in brief: as §1
[13] = test system: Human immunodeficiency virus 2; test: Antiviral activity against HIV 2 subtype B clinical isolate expressing 12Q-14R-17G/D-19P-61N-62I-92A protease gene sequence from HIV2 infected patient plasma and PBMC obtained before compound treatment measured after 13 months; format: functional, organism-based; conditions: Human immunodeficiency virus 2, subtype B\r\n; method in brief: as §1
[14] = test system: Human immunodeficiency virus 2; test: Antiviral activity against HIV 2 subtype B clinical isolate expressing 12T-14Y-19P-40N-41D-61N-62I-96S-99L protease gene sequence from HIV2 infected patient plasma and PBMC obtained before compound treatment measured after 13 months; format: functional, organism-based; conditions: Human immunodeficiency virus 2, subtype B\r\n; method in brief: as §1
[15] = test system: Human immunodeficiency virus 2; test: Antiviral activity against HIV 2 subtype H expressing 10I-40P-41Y-60H-63N-70T-73G-89L-92E protease gene sequence from HIV2 infected patient plasma and PBMC obtained before compound treatment measured after 13 months; format: functional, organism-based; conditions: Human immunodeficiency virus 2, subtype H; method in brief: as §1
[16] = test system: Human immunodeficiency virus 2; test: Antiviral activity against HIV 2 subtype B clinical isolate expressing 14Y-19P-61N-64V-71I-90M-95I protease gene sequence from HIV2 infected patient plasma and PBMC obtained at T2 during compound treatment measured after 3 months; format: functional, organism-based; conditions: Human immunodeficiency virus 2, subtype B\r\n; method in brief: as §1
[17] = test system: Human immunodeficiency virus 2; test: Antiviral activity against HIV 2 subtype A clinical isolate expressing 10I-17D-40D-43I-46V-66V/A-70R/K protease gene sequence from HIV2 infected patient plasma and PBMC obtained before compound treatment measured after 13 months; format: functional, organism-based; conditions: Human immunodeficiency virus 2, subtype A; method in brief: as §1
[18] = test system: Human immunodeficiency virus 2; test: Antiviral activity against HIV 2 subtype A clinical isolate expressing 10I-17D-40D-43I-45K/R-46V-54M-64I/V-69K/R-71V/I-90M protease gene sequence from HIV2 infected patient plasma and PBMC obtained at T1 during compound treatment measured after 13 months; format: functional, organism-based; conditions: Human immunodeficiency virus 2, subtype A; method in brief: as §1

Row | SMILES | pIC50 [1] | IC90 [1] | pIC50 [2] | IC90 [2] | pIC50 [3] | IC90 [3] | pIC50 [4] | IC90 [4] | pIC50 [5] | IC90 [5] | pIC50 [6] | IC90 [6] | pIC50 [7] | IC90 [7] | pIC50 [8] | IC90 [8] | pIC50 [9] | IC90 [9] | pIC50 [10] | pIC50 [11] | other results
1 | COC(=O)N[C@H](C(=O)N[C@@H](Cc1ccccc1)[C@@H](O)CN(Cc1ccc(-c2ccccn2)cc1)NC(=O)[C@@H](NC(=O)OC)C(C)(C)C)C(C)(C)C [ATAZANAVIR] | 7.40 | 300 nM | 7.40 | 1300 nM | 7.40 | 200 nM | 7.22 | 300 nM | 7.52 | 100 nM | 8.15 | 30 nM | 5.72 | 15000 nM | 6.40 | 1800 nM | 7.15 | 200 nM | 6.52 | 5.66 | IC90 [10]: 2100 nM; IC90 [11]: 17000 nM; pIC50 [12]: 6.40; IC90 [12]: 3000 nM; pIC50 [13]: 7.52; IC90 [13]: 300 nM; pIC50 [14]: 6.70; IC90 [14]: 400 nM; pIC50 [15]: 7.00; IC90 [15]: 500 nM; pIC50 [16]: 6.70; IC90 [16]: 1400 nM; pIC50 [17]: 7.00; IC90 [17]: 300 nM; pIC50 [18]: 6.70; IC90 [18]: 1800 nM
2 | CC(C)CN(C[C@@H](O)[C@H](Cc1ccccc1)NC(=O)O[C@H]1CO[C@H]2OCC[C@H]21)S(=O)(=O)c1ccc(N)cc1 [DARUNAVIR] | 8.00 | 30 nM | 6.30 | 2400 nM | 8.40 | 20 nM | 8.70 | 10 nM | 8.30 | 20 nM | 8.40 | 9 nM | 6.05 | 4700 nM | 6.70 | 1400 nM | 8.05 | 30 nM | 6.22 | 6.30 | IC90 [10]: 7300 nM; IC90 [11]: 3900 nM; pIC50 [12]: 6.00; IC90 [12]: 8100 nM; pIC50 [13]: 8.00; IC90 [13]: 50 nM; pIC50 [14]: 8.40; IC90 [14]: 20 nM; pIC50 [15]: 8.40; IC90 [15]: 40 nM; pIC50 [16]: 6.15; IC90 [16]: 5100 nM; pIC50 [17]: 8.40; IC90 [17]: 30 nM; pIC50 [18]: 6.10; IC90 [18]: 3000 nM
3 | CC(C)(C)NC(=O)[C@@H]1CN(Cc2cccnc2)CCN1C[C@@H](O)C[C@@H](Cc1ccccc1)C(=O)N[C@H]1c2ccccc2C[C@H]1O [INDINAVIR] | 7.52 | 400 nM | 5.19 | 51000 nM | 7.70 | 400 nM | 7.00 | 600 nM | 7.52 | 300 nM | 8.30 | 40 nM | 4.92 | 99000 nM | 5.00 | 82000 nM | > 8.00 | < 10 nM | 4.74 | 5.42 | IC90 [11]: 30000 nM; pIC50 [12]: 4.96; IC90 [12]: 90000 nM; pIC50 [13]: 6.40; IC90 [13]: 2600 nM; pIC50 [14]: 8.40; IC90 [14]: 20 nM; pIC50 [15]: 7.70; IC90 [15]: 500 nM; pIC50 [16]: 4.92; IC90 [16]: 95000 nM; pIC50 [17]: 8.40; IC90 [17]: 100 nM; pIC50 [18]: 6.70; IC90 [18]: 3100 nM
